Data on one compound can be found in ChEMBL document CHEMBL1142545, “1,3-Dialkyl-8-(hetero)aryl-9-OH-9-deazaxanthines as potent A2B adenosine receptor antagonists: design, synthesis, structure-affinity and structure-selectivity relationships” (Bioorg Med Chem, 2008).

Assay [1] addresses Adenosine receptor A2a (Homo sapiens, UniProt P29274). The assay is described as follows: Displacement of [3H]ZM241385 from human cloned adenosine A2A receptor expressed in human HeLa cells. Format: cell-based. For orientation: Loss of bound radioactivity is the signal in a displacement assay; it reports binding, not function.
Assay [2] deals with Adenosine receptor A2a (Rattus norvegicus, UniProt P30543). The assay is described as follows: Antagonist activity at adenosine A2A receptor in Sprague-Dawley rat aorta assessed as inhibition of phenylephrine-induced contraction. Type of assay: functional, tissue-based. Conditions: read-out: pA2 (converted). The procedure, abridged: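 Aorta from male Sprague-Dawley rats (200–250 g), cut into 4 mm rings in Krebs solution at 37 °C with carbogen, 2 g basal tension, stabilised 60 min. Rings were contracted with phenylephrine, then antagonist was incubated for 30 min before cumulative NECA relaxation curves. pA2 = log((EC50'/EC50) − 1) − log C, from NECA EC50 with and without antagonist.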
Chain of Adenosine receptor A2a (Rattus norvegicus, UniProt P30543) (P30543 whole entry): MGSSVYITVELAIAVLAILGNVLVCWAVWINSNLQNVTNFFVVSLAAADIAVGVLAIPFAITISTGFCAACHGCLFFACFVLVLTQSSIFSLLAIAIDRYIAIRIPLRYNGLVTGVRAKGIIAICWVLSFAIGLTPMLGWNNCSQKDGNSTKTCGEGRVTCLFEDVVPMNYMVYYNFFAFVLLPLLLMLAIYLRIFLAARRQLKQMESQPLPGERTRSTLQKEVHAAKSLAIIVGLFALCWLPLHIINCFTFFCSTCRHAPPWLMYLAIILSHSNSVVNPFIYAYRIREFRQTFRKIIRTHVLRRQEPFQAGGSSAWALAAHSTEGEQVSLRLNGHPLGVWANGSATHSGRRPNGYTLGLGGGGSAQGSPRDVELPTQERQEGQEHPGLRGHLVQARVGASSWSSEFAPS

Assay [3] deals with HeLa. The assay is described as follows: Selectivity index, ratio of Ki for human cloned adenosine A2A receptor expressed in human HeLa cells to Ki for human cloned adenosine A2B receptor expressed in HEK293 cells. Format: cell-based. A digest of the protocol: (§1)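 SI is the ratio of Ki values. […] A1 in CHO cells: [3H]DPCPX 2 nM. A2A in HeLa cells: [3H]ZM241385 3 nM. A2B in HEK-293 cells: [3H]DPCPX 25 nM. A3 in HeLa cells: [3H]NECA 30 nM. Filtration and scintillation counting.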

Assay [4] concerns HeLa. As to the kind of experiment: Selectivity index, ratio of Ki for human cloned adenosine A3 receptor expressed in human HeLa cells to Ki for human cloned adenosine A2B receptor expressed in HEK293 cells. Type of assay: cell-based. A digest of the protocol: as §1
The target in assay [5] is T1, Adenosine receptor A2b (Rattus norvegicus, UniProt P29276).
T1 sequence (P29276 whole entry): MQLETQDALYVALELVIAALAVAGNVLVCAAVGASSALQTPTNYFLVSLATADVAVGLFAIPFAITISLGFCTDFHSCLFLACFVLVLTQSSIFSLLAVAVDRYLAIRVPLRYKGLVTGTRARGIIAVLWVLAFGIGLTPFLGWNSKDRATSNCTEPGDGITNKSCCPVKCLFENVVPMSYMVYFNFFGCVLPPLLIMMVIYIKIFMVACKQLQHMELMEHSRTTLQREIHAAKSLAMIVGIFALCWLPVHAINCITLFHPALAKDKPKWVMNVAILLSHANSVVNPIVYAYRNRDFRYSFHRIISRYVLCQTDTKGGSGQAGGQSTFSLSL
As to the kind of experiment: Antagonist activity at adenosine A2B receptor in Wistar-Kyoto rat distal colon. The conditions noted are these: read-out: pA2 (converted).

The test system of assay [6] is HEK293. The assay is described as follows: Selectivity index, ratio of Ki for human cloned adenosine A1 receptor expressed in CHO cells to Ki for human cloned adenosine A2B receptor expressed in HEK293 cells. Type of assay: cell-based. The procedure, abridged:
as §1

For assay [7], the target named is T2, Adenosine receptor A1 (Homo sapiens, UniProt P30542).
T2 sequence (P30542 whole entry): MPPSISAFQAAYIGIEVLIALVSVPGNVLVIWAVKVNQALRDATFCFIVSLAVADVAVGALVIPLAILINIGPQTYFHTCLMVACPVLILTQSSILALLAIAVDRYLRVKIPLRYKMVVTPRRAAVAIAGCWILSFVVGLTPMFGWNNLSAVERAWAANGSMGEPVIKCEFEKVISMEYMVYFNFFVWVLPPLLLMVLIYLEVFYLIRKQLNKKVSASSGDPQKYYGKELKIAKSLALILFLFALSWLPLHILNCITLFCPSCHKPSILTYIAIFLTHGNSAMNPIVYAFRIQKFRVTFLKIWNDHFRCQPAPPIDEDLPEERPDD
The assay is described as follows: Displacement of [3H]DPCPX from human cloned adenosine A1 receptor expressed in CHO cells. Type of assay: cell-based.

Assay [8] deals with T3, Adenosine receptor A2b (Homo sapiens, UniProt P29275).
T3 sequence (P29275 whole entry): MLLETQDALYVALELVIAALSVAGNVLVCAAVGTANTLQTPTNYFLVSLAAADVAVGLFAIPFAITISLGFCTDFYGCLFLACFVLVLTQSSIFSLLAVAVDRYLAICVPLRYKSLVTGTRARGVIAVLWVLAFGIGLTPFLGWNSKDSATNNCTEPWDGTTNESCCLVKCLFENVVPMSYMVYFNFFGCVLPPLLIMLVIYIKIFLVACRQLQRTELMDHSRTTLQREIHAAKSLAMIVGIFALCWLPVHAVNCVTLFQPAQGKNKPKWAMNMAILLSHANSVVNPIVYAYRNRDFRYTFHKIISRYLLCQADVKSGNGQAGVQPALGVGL
As to the kind of experiment: Displacement of [3H]DPCPX from human cloned adenosine A2B receptor expressed in HEK293 cells. Format: cell-based.

Assay [9] deals with Adenosine receptor A3 (Homo sapiens, UniProt P0DMS8). As to the kind of experiment: Displacement of [3H]NECA from human cloned adenosine A3 receptor expressed in human HeLa cells. Format: cell-based.
Chain of Adenosine receptor A3 (P0DMS8 whole entry): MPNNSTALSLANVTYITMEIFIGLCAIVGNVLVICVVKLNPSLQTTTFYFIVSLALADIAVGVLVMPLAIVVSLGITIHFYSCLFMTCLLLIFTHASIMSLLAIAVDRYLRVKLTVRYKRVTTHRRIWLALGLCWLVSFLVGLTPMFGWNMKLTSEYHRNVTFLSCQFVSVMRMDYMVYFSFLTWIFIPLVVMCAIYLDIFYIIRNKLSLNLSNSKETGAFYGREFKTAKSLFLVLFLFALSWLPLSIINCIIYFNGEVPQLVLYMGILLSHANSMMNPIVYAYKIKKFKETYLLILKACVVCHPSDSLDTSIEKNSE

For orientation: Ki means the equilibrium dissociation constant of an inhibitor or competing ligand from its target.

Chain of Adenosine receptor A2a (Homo sapiens, UniProt P29274) (P29274 whole entry): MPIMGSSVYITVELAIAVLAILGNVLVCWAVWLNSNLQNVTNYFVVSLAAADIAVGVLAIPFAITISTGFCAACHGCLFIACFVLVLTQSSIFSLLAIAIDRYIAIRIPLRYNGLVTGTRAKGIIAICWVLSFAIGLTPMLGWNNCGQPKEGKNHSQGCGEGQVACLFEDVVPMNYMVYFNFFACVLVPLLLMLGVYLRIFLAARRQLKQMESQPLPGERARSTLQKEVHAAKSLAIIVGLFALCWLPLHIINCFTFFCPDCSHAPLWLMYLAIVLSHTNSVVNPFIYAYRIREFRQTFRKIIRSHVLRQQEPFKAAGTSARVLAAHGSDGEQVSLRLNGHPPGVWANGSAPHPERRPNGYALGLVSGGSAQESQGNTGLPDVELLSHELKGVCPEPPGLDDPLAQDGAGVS

Consider `CCCn1c(=O)c2[nH]c(-c3ccc(OCC(=O)Nc4ccc(Br)cc4)cc3)c(O)c2n(CCC)c1=O`, for which the Ki in [1] was found to be 100 nM; in assay [7], 79 nM; in [8], 1 nM; in assay [9] it was 1290 nM. Further, the results for the Kb in assay [2] and in assay [5] were 224 nM and 0.468 nM, respectively. For the same compound, the Ratio Ki was found to be 100 in [3], 1290 in assay [4] and 79 in [6].
